Assay: Toxicity liver stage against HepG2, at 10uM
Assay type: cell-based
Parameters: test concentration 10 uM, cell line HepG2-A16-CD81EGFP
Conditions: human, HepG2-A16-CD81EGFP cells; read-out: INHIBITION
Summary of the method: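 Uninfected HepG2-A16-CD81EGFP cells, 3 × 10^3 per well, 1536-well, plated on prespotted compound at 10 μM final, parasite-free screening media added to match infected plates; puromycin 10 μM positive, DMSO 0.5% negative; run in parallel with 48 h PbLuc assay at 37 °C, 5% CO2; viability by CellTiter-Glo luminescence, normalized to controls.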

Compound	cytotoxicity at 10 µM [%]
COc1ccc(C(=O)NCc2ccc(C(=O)O)o2)cc1	-0.806
Cc1ccc(NCc2ccccc2C#N)cc1-n1cnnn1	4.25
O=C(NC[C@H]1C[C@@H]2CCN1C[C@@H]2CN1CCCC1)c1ccco1	-3.84
Clc1ccc(-c2nnc([C@H]3CCN(C4CCCCC4)C3)o2)cc1	-120
CC(C)(C)NC(=O)C[C@@H]1CCNC[C@@H]1Cc1cc(C(C)(C)C)on1	4.37
CN1CCC(NC(=O)c2cc(C3CCCCC3)nc3ccccc23)CC1	-1.25
O=C(Nc1ccc(Br)cc1F)c1ccc(N2CCCCC2)nn1	1.16
Cc1ccccc1NC(=O)NCCn1nc(C(F)(F)F)n(C)c1=O	-1.68
O=C([C@H]1COC[C@H]2CN(C3CCOCC3)C[C@H]21)N1CCCCO1	5.22
COCc1n[nH]/c(=N\C(=O)c2c3c(nc4onc(C)c24)CCC3)s1	-4.41
CC(C(=O)Nc1ccccn1)n1ccc(C(F)(F)F)n1 (stereo unspecified)	2.74
CCn1nc(C)c2nnn(CC(=O)Nc3ccc(C)c(C)c3)c(=O)c21	5.75
CCc1c(O)nc2nc(N3CCOCC3)nn2c1C	10.8
CCCC(=O)N1CCC(Nc2nc(O)cc(-c3ccsc3)n2)CC1	5.46
Cc1cn([C@H]2CCNC[C@]2(C)O)c(=O)[nH]c1=O	-6.22
Cc1cc(-c2ccc(=O)n(CCNC(=O)C3CCC3)n2)c(C)o1	-2.32
Cc1cc(C)n(CCNCc2cc(-c3ccc(F)cc3)c[nH]c2=O)n1	-5.24
CO[C@@H]1CCC[C@@H](NC(=O)C(C)(C)c2cccc(F)c2)[C@H]1O	-1.09
CN(CCc1ccccc1)Cc1cnc(C2(C)CCCCO2)nc1 (stereo unspecified)	1.99
CNc1ncccc1CN1CCC1c1cc(N)nc(C)n1 (stereo unspecified)	15.9
CCNC(=O)C1(Cc2cc(-c3ccccc3)no2)CCCN(C)C1 (stereo unspecified)	5.31
CC(C)c1cn(CC(=O)NC2CC(=O)N(CCc3ccccc3)C2)nn1 (stereo unspecified)	-15.1
CNC(=O)c1ccc(-c2ccc(CNC(=O)COC)cc2)nc1C	-5.52

Compound	cytotoxicity at 10 µM [%]
Cc1ccnc(C2CCN(c3ccnc(C)n3)C2)n1 (stereo unspecified)	-0.485
Cn1ccnc1CN1CCCC(CCCc2ccccn2)(C(N)=O)C1 (stereo unspecified)	2.83
Cc1nccc(N2CCCC2CCNS(C)(=O)=O)n1 (stereo unspecified)	0.146
COc1ccc(C(C)NCc2cccs2)cc1Cn1cccn1 (stereo unspecified)	10.2
CCOCC(O)CNc1cncc(Br)c1 (stereo unspecified)	4.21
Cc1ncc(CNC(=O)NCc2c(F)cccc2OC(F)F)s1	-4.27
CCOCCN1CCN(CC2(O)CCCCC2)CC1	1.34
Cn1c(CS(=O)(=O)c2ccc(Cl)cc2)cc(=O)n(C)c1=O	7.5
COc1ccc(OCCN(C)CCCn2cnc3c(N)ncnc32)cc1	1.12
CC(C)Cc1cc(C(=O)N2CCCN(c3ncccn3)CC2)[nH]n1	4.57
O=C(CCn1cncn1)NCCOc1cccc(Cl)c1	1.58
O=C(CNC1(CCO)CCOCC1)Nc1ccc(F)cc1F	-41.6
Cc1ccccc1Cc1nc(CSc2nnc(N)n2C)no1	5.26
Cc1ccn(CC(=O)NCCCOc2ccccc2F)c(=O)c1	-5.79
O=C(CCc1nc(-c2cccnc2)no1)NCC1CCN(C2CC2)C1 (stereo unspecified)	0.113
CNC(=O)NCC(=O)N1CCCC1Cc1cccc(F)c1 (stereo unspecified)	-2.59
CC(NC(=O)c1cc(N2CCNC2=O)ccc1F)c1ccc(F)cc1 (stereo unspecified)	5.89
CCn1ccnc1CN1CCN(c2ncnc3ccsc23)CC1C (stereo unspecified)	3.04
CCN(C)CCNC(=O)Cc1nc(-c2ccco2)oc1C	-12.5
N#Cc1ccnc(N2CCN(CC(O)c3ccc(F)cc3)CC2)c1 (stereo unspecified)	2.99
CC(C(=O)NCc1ccnc(OC2CCCC2)c1)n1cncn1 (stereo unspecified)	10.4
CC(C)CC(=O)N1CCN(Cc2csc(-c3ncccn3)n2)CC1	8.61
Cc1csc(N2CCN(C(=O)c3cc(Cl)c[nH]3)CC2)n1	-2.82

Compound	cytotoxicity at 10 µM [%]
O=C(NCc1ccccn1)NCC(O)c1ccccc1C(F)(F)F (stereo unspecified)	-0.36
CCCN(CCC)Cc1nnsc1Cl	10.3
Cc1ccc(CN(C(=O)NCC(c2cccs2)N(C)C)C2CC2)o1 (stereo unspecified)	-4.24
CC(C)(C)C(O)CN1CCN(C(=O)COCC2CC2)CC1 (stereo unspecified)	5.54
Cc1ccc(CNC(=O)CNCC2CCN(CCO)CC2)s1	6.89
Cc1cc(N2CCc3cnc(C)nc3C2)n2nc(C(F)(F)F)nc2n1	0.769
Cn1cnnc1CCNC(=O)c1cnn(Cc2ccccc2)c1	-0.722
COc1c(NC(=O)N(C)CCOc2ccc(F)cc2)c(C)nn1C	1.4
FC(F)(F)c1nnc2n1CCN(c1nc(C3CC3)ns1)C2	8.21
CN(CCS(=O)(=O)c1cc(Cl)ccc1Cl)CC(N)=O	4.65
CC(C)c1nc(C2CCCN2CCc2ccccn2)no1 (stereo unspecified)	3.38
CCNC(=O)N1CCc2ccc(NC(=O)NCC3CC3)cc21	3.53
O=C(NC1CCN(CC2CC2)C1)c1ccc(C(=O)c2cc[nH]c2)cc1 (stereo unspecified)	-6.14
Cc1cc(S(=O)(=O)N2CCCc3cc(F)cc(F)c32)sc1C(=O)O	21.8
O=C(c1ccc[nH]1)N1CCn2cc(Cn3cncn3)nc2C1	-2.65
CN1CCN(CC2CC2)C(=O)c2cnc(N3CCCC3)nc21	5.08
NC(=O)c1nc(CN2CCOC(C(F)(F)F)C2)no1 (stereo unspecified)	-3.39
CCn1c(CN(C)C)nnc1C1CCN(Cc2ccc(C)s2)CC1	7.01
Cc1nnsc1CNC(=O)CSCc1ccccc1Cl	-2.85
Cc1ccc(-c2ccnc(N(C)CC3CCCN3C)n2)c(C)n1 (stereo unspecified)	-9.66
COC(=O)[C@@H](NC(=O)c1coc(COc2cccc(F)c2)n1)C(C)C	-142
O=C(NCCCNc1cccnc1)c1ccc2nccn2c1	-42.4
COCCCN(C(=O)c1ccc(-n2ccnc2)cc1)C1CCN(C)CC1	-15.8

Compound	cytotoxicity at 10 µM [%]
Cc1cc(=O)[nH]c(SC(C)C(=O)N2CCC(c3ncc[nH]3)CC2)n1 (stereo unspecified)	-16.2
Nc1ccc(C(=O)N2CCCC(c3nccn3Cc3cscn3)C2)cn1 (stereo unspecified)	-4.92
COc1ccc(/C=C/CN2CCN(c3ncccc3C(N)=O)CC2)cc1	-8.88
Cc1cc(N2Cc3cnc(CC(C)C)nc3C2)nc(N)n1	-5.64
Cc1csc(CCNC(=O)C2CCCN(C3CCOCC3)C2)n1 (stereo unspecified)	3.01
CCC(CC)N(Cc1ccc2c(c1)OCO2)C(=O)c1ccc(=O)n(C)c1	9.06
CCc1cnc(N2CCOC(CCOC)C2)nc1 (stereo unspecified)	-3.88
CCc1ncc(C(=O)N2CCC(O)(CN3CCOCC3)C(C)(C)C2)cn1 (stereo unspecified)	-4.6
COCCN1CC(=O)N2CC[C@@H](O)C[C@H]2C1=O	-8.03
COCc1nc(CN2CCN(c3ccc(OC)cc3)C(=O)C2C)no1 (stereo unspecified)	3.35
CCn1ccnc1C1CCN(C(=O)C(O)c2ccc(OC)cc2)CC1 (stereo unspecified)	0.171
CNC(=O)C(C)CNC(=O)c1coc(COc2cccc(F)c2F)n1 (stereo unspecified)	5.21
CCc1c(C(=O)N2CC[C@H](N3CCOCC3)[C@H](CCCO)C2)csc1C	-141
Cc1c(C(=O)N2CCC3(CCCN(CC4CC4)C3=O)C2)ccn1C (stereo unspecified)	-3.92
CN(CCc1noc(C2CC2)n1)C(=O)C1(N2CCCC2)CCCC1	-146
CSc1ccc2cc(CN(C)CCO)c(=O)[nH]c2c1	5.76
C[C@@H]1CN(C(=O)CCCN2CCCC2)CC[C@@]1(O)C1CCOCC1	-0.422
CCn1nc(C)c(NC(=O)CN2CC[C@H](CO)[C@@H](O)C2)c1C	0.887
Cc1ccccc1C(=O)Nc1ccc(OC2CCN(C)CC2)cc1	-1.57
CC(C)N(Cc1nccn1C)C(=O)c1cc(Cl)c[nH]c1=O	-0.723
O=C(NCCN1CCNC1=O)c1cc(-c2ccc(O)cc2)n[nH]1	6.27
CCn1ncnc1C(C)NC(=O)C1CCN(C(=O)COC)CC1 (stereo unspecified)	2.82
Cc1nc(N2CCN(C)CC2)ncc1C(=O)N1CC(C)(C)C(C)(O)C1 (stereo unspecified)	18.5

Compound	cytotoxicity at 10 µM [%]
Cc1cc(C)n(CC2CCCN2C(=O)c2cccc3c2OCCO3)n1 (stereo unspecified)	-11.8
COc1ccc(OC)c(CNCc2ccnc(N3CCCCC3)c2)c1	0.25
CCn1ccnc1CN1CCN(CC(O)c2ccco2)CC1 (stereo unspecified)	-4.57
CN(C)CC1CN(Cc2cccc(C(=O)N(C)C)c2)CCO1 (stereo unspecified)	-0.729
CC1CCCN(C(=O)c2cccc(CS(C)(=O)=O)c2)C1 (stereo unspecified)	-1.42
Cc1nn(C)c(N(C)C)c1CNCc1cccc(OCCN(C)C)c1	1.38
CCn1ccnc1CN1CCN(C(C)C(=O)NC2CCCCC2)CC1 (stereo unspecified)	-2.17
Cc1noc(C)c1CN1CCN(Cc2nccn2C)C(C)C1 (stereo unspecified)	-5.38
CNS(=O)(=O)CCCN1CCCC1c1noc(C2CC2)n1 (stereo unspecified)	-16.5
CC(C)CN1CCN(C(=O)NCc2cccnc2-n2cccn2)CC1	7.29
CCNC(=O)[C@@H]1CCCN1C1(C(=O)NC)CCCCC1	5.09
Cc1cc(Oc2ccc(NC(=O)C3CC3)cc2)cc(C2CCNCC2)n1	-6.18
O=C1COC2(CCN(Cc3cccs3)CC2)CN1c1cccnc1	-125
Cc1cccc(CN2CC3C[C@]3(NC(=O)c3cccc(F)c3)C2)n1 (stereo partly specified)	-151
O=C(c1cnccn1)N1CCN2C[C@H](OCc3ccccc3)C[C@H]2C1	1.44
CCOCC1CN(Cc2ccco2)Cc2nccn2C1 (stereo unspecified)	-142
O=C(c1cnccn1)N1C[C@@H]2C[C@@H](c3nc(C4CC4)cs3)O[C@@H]2C1	-118
CN(C)C(=O)CN1CCOCC2(C1)CN(c1ncc(F)cn1)CCO2 (stereo unspecified)	-6.69
Oc1cccc(CN2C[C@@H]3CC[C@H]2CN(Cc2cccnc2)C3)c1	-121

Source: ChEMBL document CHEMBL4513216, “Probing the Open Global Health Chemical Diversity Library for Multistage-Active Starting Points for Next-Generation Antimalarials” (ACS Infect Dis, 2020)
